As a reminder, the IC50 is the concentration at which inhibition is half-maximal. Read a high IC50 as weaker potency.

The experiment can be described thus: In vitro antimalarial activity against human malaria parasite, P falciparum (Vietnam Smith strain). It counts as functional, Plasmodium falciparum. In short, it runs like this:
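P. falciparum in infected erythrocytes, semisynchronized cultures, initial parasitemia 1-3%, in RPMI 1640 with 25 mM HEPES, bicarbonate, 5% pooled calf serum; agents from 10^-2 M DMSO stocks at various concentrations, 48 h exposure with 1 μCi [3H]hypoxanthine per well throughout. Filter-harvested, scintillation counted. IC50 = 50% drop in incorporation vs drug-free controls, graphic extrapolation, mean of 2-4 observations.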
For `CN(C)c1cccc2c(S(=O)(=O)Oc3cccc4c3C(=O)C=C(N3CC3)C4=O)cccc12`, the IC50 is 290 nM.

`CS(=O)(=O)Oc1cccc2c1C(=O)C(N1CC1)=C(N1CC1)C2=O` yielded an IC50 of 3200 nM.

`Cc1ccc(S(=O)(=O)Oc2cccc3c2C(=O)C(N2CC2)=C(N2CC2)C3=O)cc1`: the IC50 stood at 4600 nM.

`Cc1ccc(S(=O)(=O)Oc2cccc3c2C(=O)C=C(N2CC2)C3=O)cc1`: 200 nM corresponded to half-maximal inhibition (IC50).

On to `CC1(C)C2CCC1(CS(=O)(=O)Oc1cccc3c1C(=O)C(N1CC1)=C(N1CC1)C3=O)C(=O)C2` (centres undefined), for which the IC50 was found to be 6000 nM.

As for `O=C1C(N2CC2)=C(N2CC2)C(=O)c2c(O)cccc21`, the IC50 worked out at 1600 nM.

`CN(C)c1cccc2c(S(=O)(=O)Oc3cccc4c3C(=O)C(N3CC3)=C(N3CC3)C4=O)cccc12` yielded an IC50 of 3000 nM.

Compound `O=C1C(N2CC2)=C(N2CC2)C(=O)c2c(OS(=O)(=O)Cc3ccccc3)cccc21` yielded an IC50 of 2400 nM.

On to `Cc1cc(C)c(S(=O)(=O)Oc2cccc3c2C(=O)C(N2CC2)=C(N2CC2)C3=O)c(C)c1`, for which it took 3900 nM to reach half-maximal inhibition (IC50).

As for `CC1=C(N2CC2)C(=O)c2c(OS(=O)(=O)c3ccc(C(C)(C)C)cc3)cccc2C1=O`, the IC50 is 3600 nM.

`O=C(Oc1cccc2c1C(=O)C=C(N1CC1)C2=O)c1ccccc1` came in with an IC50 of 450 nM.

As for `CCc1ccc(S(=O)(=O)Oc2cccc3c2C(=O)C=C(N2CC2)C3=O)cc1`, the IC50 worked out at 96 nM.

In turn, `O=C1C(N2CC2)=C(N2CC2)C(=O)c2c(OS(=O)(=O)c3ccc(Br)cc3)cccc21` had an IC50 of 3700 nM.

With `O=C1C(N2CC2)=CC(=O)c2c(OS(=O)(=O)c3ccc(I)cc3)cccc21`, the IC50 is 330 nM.

Turning to `CN(C)S(=O)(=O)Oc1cccc2c1C(=O)C=C(NCCCl)C2=O`, the midpoint of inhibition, the IC50, lay at 2200 nM.

`O=C1C(N2CC2)=CC(=O)c2c(OS(=O)(=O)/C=C/c3ccccc3)cccc21` showed an IC50 of 170 nM.

`O=C(Oc1cccc2c1C(=O)C(N1CC1)=C(N1CC1)C2=O)c1cccs1` displayed a concentration for half-maximal inhibition (IC50) of 2600 nM.

The compound `O=C1C(NCCCl)=CC(=O)c2c(OS(=O)(=O)Cc3ccccc3)cccc21` displayed an IC50 of 6500 nM.

Take `O=C(Oc1cccc2c1C(=O)C=C(N1CC1)C2=O)c1ccc(Cl)cc1`: half-maximal inhibition (IC50) was put at 530 nM.

`CC1=C(N2CC2)C(=O)c2c(O)cccc2C1=O` came in with an IC50 of 1500 nM.

The compound `O=C1C(N2CC2)=CC(=O)c2c(OS(=O)(=O)c3cccc4ccccc34)cccc21` gave an IC50 of 130 nM.

Compound `COc1ccc(C(=O)Oc2cccc3c2C(=O)C=C(N2CC2)C3=O)cc1` came in with an IC50 of 540 nM.

In turn, `O=C1C(N2CC2)=C(N2CC2)C(=O)c2c(OS(=O)(=O)/C=C/c3ccccc3)cccc21` displayed an IC50 of 5800 nM.

With `CCc1ccc(S(=O)(=O)Oc2cccc3c2C(=O)C(N2CC2)=C(N2CC2)C3=O)cc1`, the IC50 amounted to 4000 nM.

`CC(C)c1cc(C(C)C)c(S(=O)(=O)Oc2cccc3c2C(=O)C(N2CC2)=C(N2CC2)C3=O)c(C(C)C)c1` yielded an IC50 of 3000 nM.

For the compound `O=C1C(N2CC2)=CC(=O)c2c(O)cccc21`, it took 88 nM to reach half-maximal inhibition (IC50).

Consider `O=C1C(N2CC2)=C(N2CC2)C(=O)c2c(OS(=O)(=O)c3ccccc3)cccc21`, for which the concentration for half-maximal inhibition (IC50) is 5800 nM.

Compound `O=C1C(N2CC2)=C(N2CC2)C(=O)c2c(OS(=O)(=O)c3ccc(I)cc3)cccc21` displayed an IC50 of 4100 nM.

`O=C1C(N2CC2)=C(N2CC2)C(=O)c2c(OS(=O)(=O)c3ccc(Cl)cc3)cccc21` showed an IC50 of 3200 nM.

Compound `O=C1C(N2CC2)=C(N2CC2)C(=O)c2c(OS(=O)(=O)c3cccc4ccccc34)cccc21` yielded an IC50 of 3400 nM.

Take `O=C1C(N2CC2)=C(N2CC2)C(=O)c2c(OS(=O)(=O)CCCCl)cccc21`: the IC50 is 3000 nM.

With `CCCCCCCCCCCCCCCCS(=O)(=O)Oc1cccc2c1C(=O)C(N1CC1)=C(N1CC1)C2=O`, the IC50 amounted to 20000 nM.

In turn, `O=C1C(N2CC2)=C(N2CC2)C(=O)c2c(OS(=O)(=O)c3ccc([N+](=O)[O-])cc3)cccc21` came in with an IC50 of 7600 nM.

In the case of `O=C1C(N2CC2)=CC(=O)c2c(OS(=O)(=O)c3cccc4cccnc34)cccc21`, the IC50 stood at 430 nM.

As for `O=C1C(N2CC2)=CC(=O)c2c(OS(=O)(=O)c3cccs3)cccc21`, the IC50 is 470 nM.

In turn, `C/N=C1\C=C(O)c2c(O)cccc2C1=O` gave an IC50 of 3700 nM.

Regarding `COc1ccc(C(=O)Oc2cccc3c2C(=O)C(N2CC2)=C(N2CC2)C3=O)cc1`, the IC50 was 3700 nM.

`O=C(Oc1cccc2c1C(=O)C(N1CC1)=C(N1CC1)C2=O)c1ccccc1` displayed an IC50 of 2600 nM.

`O=C(Oc1cccc2c1C(=O)C(N1CC1)=C(N1CC1)C2=O)c1ccc(F)cc1` returned an IC50 of 4400 nM.

With `Cc1ccc(C(=O)Oc2cccc3c2C(=O)C=C(N2CC2)C3=O)cc1`, the IC50 was 620 nM.

`O=C1/C(=N/CCCl)C=C(O)c2c(O)cccc21` gave an IC50 of 4300 nM.

The compound `COc1ccc(S(=O)(=O)Oc2cccc3c2C(=O)C=C(N2CC2)C3=O)cc1` had an IC50 of 160 nM.

The compound `Cc1ccc(C(=O)Oc2cccc3c2C(=O)C(N2CC2)=C(N2CC2)C3=O)cc1` had an IC50 of 4400 nM.

`O=C(Oc1cccc2c1C(=O)C=C(N1CC1)C2=O)c1ccc(F)cc1` came in with an IC50 of 490 nM.

With `O=C(Oc1cccc2c1C(=O)C=C(N1CC1)C2=O)c1ccco1`, the IC50 worked out at 490 nM.

`COc1cc(C(=O)Oc2cccc3c2C(=O)C=C(N2CC2)C3=O)cc(OC)c1OC` showed an IC50 of 160 nM.

On to `CN(C)c1cccc2c(S(=O)(=O)Oc3cccc4c3C(=O)C=C(NCCCl)C4=O)cccc12`, for which the IC50 stood at 2900 nM.

`O=C(Oc1cccc2c1C(=O)C(N1CC1)=C(N1CC1)C2=O)c1cc(Cl)sc1Cl` displayed an IC50 of 3900 nM.

`CC(C)(C)c1ccc(S(=O)(=O)Oc2cccc3c2C(=O)C=C(N2CC2)C3=O)cc1` yielded an IC50 of 24 nM.

In the case of `O=C1C(N2CC2)=CC(=O)c2c(OS(=O)(=O)c3ccc(F)cc3)cccc21`, 140 nM corresponded to half-maximal inhibition (IC50).

For `O=C(Oc1cccc2c1C(=O)C(N1CC1)=C(N1CC1)C2=O)c1ccco1`, the IC50 turned out to be 4600 nM.

`O=C1C(N2CC2)=C(N2CC2)C(=O)c2c(OS(=O)(=O)c3ccc([N+](=O)[O-])c([N+](=O)[O-])c3)cccc21` displayed an IC50 of 2400 nM.

The compound `O=C1C(N2CC2)=CC(=O)c2c(OS(=O)(=O)c3ccccc3)cccc21` gave an IC50 of 230 nM.

As for `CC(C)c1cc(C(C)C)c(S(=O)(=O)Oc2cccc3c2C(=O)C=C(N2CC2)C3=O)c(C(C)C)c1`, the IC50 is 280 nM.

`CN(C)C1=CC(=O)c2c(O)cccc2C1=O` came in with an IC50 of 1600 nM.

`O=C1C(N2CC2)=C(N2CC2)C(=O)c2c(OC(=O)C34CC5CC(CC(C5)C3)C4)cccc21` registered an IC50 of 5400 nM.

`O=C(Oc1cccc2c1C(=O)C(N1CC1)=C(N1CC1)C2=O)c1ccc(Cl)cc1` had an IC50 of 1700 nM.

In the case of `O=C(Oc1cccc2c1C(=O)C=C(N1CC1)C2=O)c1cccs1`, inhibition was half-maximal at 470 nM (IC50).

Turning to `CS(=O)(=O)Oc1cccc2c1C(=O)C=C(NCCCl)C2=O`, the IC50 was found to be 8500 nM.

The compound `COc1cc(C(=O)Oc2cccc3c2C(=O)C(N2CC2)=C(N2CC2)C3=O)cc(OC)c1OC` had an IC50 of 3400 nM.

As for `O=C1C=CC(=O)c2c(O)cccc21` [JUGLONE], the midpoint of inhibition, the IC50, lay at 3700 nM.

As for `O=C1C=C(O)C(=O)c2ccccc21` [LAWSONE], the IC50 turned out to be 100000 nM.

In turn, `CC1=CC(=O)c2ccccc2C1=O` [MENADIONE] returned an IC50 of 3400 nM.

In turn, `CC1=CC(=O)c2c(O)cccc2C1=O` [PLUMBAGIN] came in with an IC50 of 2400 nM.

Source of the values: ChEMBL document CHEMBL1125879, “Synthesis and antimalarial activity of 2-aziridinyl- and 2,3-bis(aziridinyl)-1,4-naphthoquinonyl sulfonate and acylate derivatives” (J Med Chem, 1991).
